Data on 8 compounds can be found in ChEMBL document CHEMBL1123658, “1-(2-pyridinyl)piperazine derivatives with antianaphylactic, antibronchospastic, and mast cell stabilizing activities” (J Med Chem, 1987).

Where only a bound is given, the exact number is not on record here.

In data set [1] the test system is Rattus norvegicus. Description: Rat PCA Test(50% inhibition of spot areas)in the female albino rats after oral administration in 10% aqueous acacia gum. The format is functional. The note with it: read-out: ID50 (the source's name). The gist of the method: (§1)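 Female rats (200-250 g) were passively sensitized by ventral intradermal anti-egg-albumin antiserum. This was raised in rats by intramuscular 1% egg albumin plus ip H. pertussis vaccine, with serum taken at 12 days. After 24 h, groups of 10 were dosed orally with compound or vehicle (10 mL/kg). At 60 min, iv challenge used 0.3% egg albumin with 1% Evans blue. Blued areas were measured after 30 min.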

Data set [2] concerns Rattus norvegicus. Description: Inhibition of mast cell degranulation was assessed in female albino rats at a dose of 29 umol/kg iv. The data set is classed as functional.
The subject of data set [3] is Rattus norvegicus. In words: Rat PCA Test(50% inhibition of spot areas)in the female albino rats after (ip) administration in 10% aqueous acacia gum; value ranges from 57-105. The note with it: read-out: ID50 (the source's name). The format is functional. The essentials: (§2)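 Female albino rats (200–250 g) received intradermal ventral injections of rat anti-egg-albumin antiserum; donors were raised with egg albumin im plus H. pertussis ip, and serum was taken at 12 days. 24 h later, compound was given ip in 10% acacia gum (10 mL/kg), 10 rats/group. Challenge 30 min later was iv 0.3% egg albumin plus 1% Evans blue. Blued areas were measured 30 min after challenge.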

For data set [4], the system named is Cavia porcellus. Description: Antibronchospatic activity determined by histamine stimulated bronchospasm inhibition in guinea pigs after(i.v.) administration. The data set is classed as functional, Bronchiole. The gist of the method: (§3)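 Guinea pigs, Konzett–Rössler preparation. Bronchospasm was induced with histamine. Compound was given iv (1 mL/kg) 1 min before the agonist, dissolved in saline or saline with slight excess HCl or CH3SO3H (pH 3.5–4). Three doses were tested in duplicate, chosen to give 20–90% inhibition. ID75 was read graphically from log dose–response curves.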

A short description of data set [5]: In vivo toxic effect was determined in mouse after intraperitoneal administration with 10% aqueous acacia gum; value ranges from 1.73-3.04. The data set is classed as toxicity, organism-based. The note with it: ip. The gist of the method:
(§4)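 Female albino mice (20-30 g), 10 animals per dose, dosed intraperitoneally with compound in solution or suspension; compounds tested as salts unless noted. Mortality was recorded over 7 days.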

A short description of data set [6]: In vivo toxicity in mouse after oral administration with 10% aqueous acacia gum. The data set is classed as organism-based. The essentials:
(§5)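 Female albino mice, 20-30 g. Compound given orally as solution or suspension in 10% aqueous acacia gum, 10 animals per dose. Deaths recorded over 7 days.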

The test system of data set [7] is Rattus norvegicus. In words: Rat PCA Test(50% inhibition of spot areas)in the female albino rats after (ip) administration in 10% aqueous acacia gum; value ranges from 41.2-87.3. The format is functional. The note with it: read-out: ID50 (the source's name). The essentials:
as §2

Data set [8] relates to Rattus norvegicus. Description: Inhibition of mast cell degranulation was assessed in female albino rats at a dose of 43 umol/kg iv. The format is functional.
In the next data set the test system is Mus musculus. In words: In vivo toxic effect was determined in mouse after intraperitoneal administration with 10% aqueous acacia gum; NA means poorly absorbed. The format is toxicity, organism-based. The note with it: ip. The gist of the method:
as §4

In data set [9] the test system is Cavia porcellus. Description: Antibronchospatic activity was determined by inhibition of histamine stimulated bronchospasm in guinea pigs after (i.v.) administration. The format is functional, Bronchiole. The essentials:
as §3

Data set [10] deals with Rattus norvegicus. In words: Rat PCA Test(50% inhibition of spot areas)in the female albino rats after (ip) administration in 10% aqueous acacia gum; value ranges from 328-1350. The format is functional. The note with it: read-out: ID50 (the source's name). The gist of the method: as §2
A short description of data set [11]: In vivo toxic effect was determined in mouse after intraperitoneal administration with 10% aqueous acacia gum; value ranges from 3.67-6.20. The format is toxicity, organism-based. The note with it: ip. The essentials: as §4
For data set [12], the system named is Rattus norvegicus. Description: Rat PCA Test(50% inhibition of spot areas)in the female albino rats after (ip) administration in 10% aqueous acacia gum; value ranges from 141-206. The data set is classed as functional. The note with it: read-out: ID50 (the source's name). The essentials:
as §2

Data set [13] deals with Rattus norvegicus. In words: Inhibition of mast cell degranulation was assessed in female albino rats at a dose of 28 umol/kg iv. The data set is classed as functional.
The subject of data set [14] is Rattus norvegicus. Description: Rat PCA Test(50% inhibition of spot areas)in the female albino rats after oral administration in 10% aqueous acacia gum; value ranges from 30-108. The note with it: read-out: ID50 (the source's name). The data set is classed as functional. The essentials:
as §1

A short description of data set [15]: In vivo toxic effect was determined in mouse after oral administration with 10% aqueous acacia gum; value ranges from 0.67-1.21. The format is toxicity, organism-based. The gist of the method: as §5
Data set [16] is described as follows: In vivo toxic effect was determined in mouse after intraperitoneal administration with 10% aqueous acacia gum; value ranges from 0.40-1.72. The format is toxicity, organism-based. The note with it: ip. The essentials: as §4
Data set [17] relates to Rattus norvegicus. Description: Rat PCA Test(50% inhibition of spot areas)in the female albino rats after (ip) administration in 10% aqueous acacia gum; value ranges from 24-51. The note with it: read-out: ID50 (the source's name). The data set is classed as functional. The gist of the method:
as §2

The subject of data set [18] is Rattus norvegicus. In words: Rat PCA Test(50% inhibition of spot areas)in the female albino rats after oral administration in 10% aqueous acacia gum; value ranges from 13-117. The format is functional. The note with it: read-out: ID50 (the source's name). The gist of the method: as §1
Data set [19] in a line: In vivo toxic effect was determined in mouse after intraperitoneal administration with 10% aqueous acacia gum; value ranges from 1-1.40. The note with it: ip. The data set is classed as toxicity, organism-based. The gist of the method: as §4
Data set [20] deals with Rattus norvegicus. Description: Inhibition of mast cell degranulation was assessed in female albino rats at a dose of 45 umol/kg iv. The data set is classed as functional.
Data set [21] in a line: In vivo toxic effect was determined in mouse after oral administration with 10% aqueous acacia gum; value ranges from 2.50-3.50. The data set is classed as toxicity, organism-based. The essentials: as §5
A short description of data set [22]: In vivo toxic effect was determined in mouse after oral administration with 10% aqueous acacia gum; value ranges from 1.79-2.41. The data set is classed as toxicity, organism-based. The gist of the method:
as §5

Data set [23] concerns Rattus norvegicus. In words: Inhibition of mast cell degranulation was assessed in female albino rats at a dose of 61 umol/kg iv. The data set is classed as functional.
Data set [24] is described as follows: In vivo toxic effect was determined in mouse after intraperitoneal administration with 10% aqueous acacia gum; value ranges from 0.96-10.62. The data set is classed as toxicity, organism-based. The note with it: ip. The essentials: as §4
The nature of data set [25]: In vivo toxic effect was determined in mouse after intraperitoneal administration with 10% aqueous acacia gum; value ranges from 0.72-1.40. The data set is classed as toxicity, organism-based. The note with it: ip. The essentials:
as §4

Data set [26] is described as follows: In vivo toxic effect was determined in mouse after oral administration with 10% aqueous acacia gum; value ranges from 1.35-1.88. The format is toxicity, organism-based. The essentials:
as §5

Data set [27] deals with Rattus norvegicus. In words: Rat PCA Test(50% inhibition of spot areas)in the female albino rats after (ip) administration in 10% aqueous acacia gum; value ranges from 22-195. The format is functional. The note with it: read-out: ID50 (the source's name). The gist of the method:
as §2

One may read the inhibition in vivo as the percentage by which the read-out fell short of the control. By LD50 is commonly meant the dose at which mortality reaches 50%. A higher LD50 goes with a less toxic substance. Consider `CC(=O)c1ccccc1NC(=O)CCN1CCN(c2ccccn2)CC1.Cl.Cl`, for which the ED50 in the data set on Rattus norvegicus [1] is greater than 230 µmol/kg; in the data set with Rattus norvegicus [3], 77 µmol/kg. The compound further came in with an inhibition in vivo at 29 µmol/kg in the data set on Rattus norvegicus [2] of 0%. For the same compound, the ID75 with Cavia porcellus [4] is 0.89 µM/kg. In addition, the LD50 in [5] is 2300 µmol/kg; in [6] it was greater than 6910 µmol/kg.

For the compound `O=C([O-])c1cc(=O)c2c(OCC(O)COc3cccc4oc(C(=O)[O-])cc(=O)c34)cccc2o1.[Na+].[Na+]` [CROMOLYN SODIUM], the ED50 in the data set with Rattus norvegicus [7] was 60 µmol/kg; in the data set on Rattus norvegicus [1] it was greater than 640 µmol/kg. The inhibition in vivo at 43 µmol/kg in the data set on Rattus norvegicus [8] came out at 83%. Also, the LD50 result is “Not Active” in the data set on Mus musculus and greater than 6410 µmol/kg in data set [6]. The ID75 in the data set with Cavia porcellus [9] is greater than 21 µM/kg.

`CCOC(=O)CCN1CCN(c2ccccn2)CC1.Cl.Cl`: the ED50 in the data set on Rattus norvegicus [10] was found to be 665 µmol/kg. Further, the LD50 in data set [11] is 5080 µmol/kg. The same compound registered an ID75 in the data set with Cavia porcellus [4] of 7.03 µM/kg.

As to `CSc1ccc(NC(=O)CCN2CCN(c3ccccn3)CC2)cc1`, the results for the ED50 in the data set with Rattus norvegicus [12] and in the data set with Rattus norvegicus [14] were 171 µmol/kg and 57 µmol/kg, respectively. The same compound registered an inhibition in vivo at 28 µmol/kg in the data set on Rattus norvegicus [13] of 50%. Moreover, the ID75 in the data set on Cavia porcellus [4] is 0.17 µM/kg. The results for the LD50 result (in the data set with Mus musculus; in data set [6]) were “Not Active” and greater than 8400 µmol/kg, respectively.

Turning to `Cl.Cl.O=C(CCN1CCN(c2ccccn2)CC1)Nc1ccc([N+](=O)[O-])cc1`, the LD50 in data set [15] came out at 810 µmol/kg; in data set [16], 470 µmol/kg. The ID75 in the data set on Cavia porcellus [4] was 0.94 µM/kg.

For the compound `CC1CN(c2ccccn2)CCN1CCC(=O)Nc1ccc(N)cc1.Cl` (stereo not drawn), the ED50 was 35 µmol/kg in the data set on Rattus norvegicus [17] and 92 µmol/kg in the data set with Rattus norvegicus [18]. In addition, the LD50 is 1190 µmol/kg in data set [19] and 2970 µmol/kg in data set [21]. In the data set on Rattus norvegicus [20], this compound yielded an inhibition in vivo at 45 µmol/kg of 14%. In the data set with Cavia porcellus [4], this compound yielded an ID75 of 0.59 µM/kg.

As to `Nc1ccccc1NC(=O)CCN1CCN(c2ccccn2)CC1`, the LD50 in [22] came out at 2080 µmol/kg; in [24], 3200 µmol/kg. The compound further gave an inhibition in vivo at 61 µmol/kg in the data set on Rattus norvegicus [23] of 26%.

As for `Cc1ccccc1NC(=O)CCN1CCN(c2ccccn2)CC1`, the ED50 was greater than 96 µmol/kg in the data set with Rattus norvegicus [1] and 65 µmol/kg with Rattus norvegicus [27]. Besides, the LD50 in data set [25] is 1010 µmol/kg; in [26], 1580 µmol/kg. For the same compound, the ID75 with Cavia porcellus [4] came to 0.47 µM/kg.
